From ChEMBL document CHEMBL4007447, “Synthesis, biological evaluation and molecular docking study of N-(2-methoxyphenyl)-6-((4-nitrophenyl)sulfonyl)benzamide derivatives as potent HIV-1 Vif antagonists” (Eur J Med Chem, 2017)
In brackets after ≈: the same amount, converted by molar mass. Activity calls are given as the source filed them. The rule behind the calls is not given here.

Assays:
[1] = Cytotoxicity against human H9 cells assessed as reduction in cell viability after 7 days by MTT assay; type: cell-based
How it was run: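 MTT viability assay. H9 at 4×10^4 cells/well or PHA-stimulated PBMCs at 5×10^5 cells/well were incubated with serially diluted compound at 37 °C, 5% CO2 for seven days before MTT read-out. CC50 was calculated; mean ± standard deviation of three separate experiments.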

[2] = test system: Human immunodeficiency virus 1; assay: Antiviral activity against HIV1 subtype B NL4-3 infected in human H9 cells assessed as reduction in p24 level after 7 days by ELISA; type: functional, cell-based; details: Human immunodeficiency virus 1, subtype B NL4-3, H9, 168 h
How it was run: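 H9 cells infected with NL4-3 at MOI 0.03 for 2 h, washed three times, then seeded at 4×10^4 cells/well with serially diluted compound. Incubated 7 days; supernatant p24 measured by in-house ELISA and EC50 calculated. Three separate experiments, mean ± standard deviation.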

[3] = Therapeutic index, ratio of CC50 for human H9 cells to EC50 for HIV1 subtype B NL4-3 infected in human H9 cells
How it was run: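 Ratio of CC50 to EC50, both measured in H9 cells: MTT cytotoxicity over seven days, and p24 ELISA after 7 days of NL4-3 infection at MOI 0.03.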

[4] = test system: Human immunodeficiency virus 1; assay: Inhibition of HIV1 Vif expressed in TREX-hVif-15 cells co-expressing EYFP-N1-tagged human A3G assessed as reduction in Vif-mediated A3G degradation at 5 to 20 ug/ml after 48 hrs by flow cytometry; type: cell-based
How it was run: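 TREX-hvif-15 cells, in which Vif is under Tet-On control, were plated at 2×10^5 cells/well and grown overnight. At about 80% confluence they were transfected with EYFP-N1-hA3G. After 6 h the cells were washed, and compounds at varied concentrations were added together with doxycycline to induce Vif. Cells were trypsin-harvested 48 h post-transfection, and EYFP-positive cells were measured by flow cytometry. The no-Vif condition was set to 100%.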

[5] = Aqueous solubility in water after 24 to 72 hrs by HPLC based shake flask method; type: physicochemical
How it was run: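 Equilibrium shake-flask solubility: excess compound placed in water, methanol, ethanol, acetonitrile, ethyl acetate or acetone and shaken 24-72 h at 25 °C. Filtered through 0.22 μm membrane, diluted, and quantified by HPLC on a C18 column with methanol/water 70/30 mobile phase and UV 251 nm. n=3, mean ± SD.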

EC50 [2] [µM] | solubility thermodynamic [5] [µg/mL] | SMILES | CC50 at 168 h [1] [µM] | Ratio CC50/EC50 [3] | inhibition [4]
8.24 | – | COc1ccccc1NC(=O)c1c(Sc2ccc([N+](=O)[O-])cc2)cccc1N1CCNCC1 | 30.6 | 3.71 | –
30.6 | – | COc1ccccc1NC(=O)c1c(NS(=O)(=O)c2ccc(C)cc2)cccc1Sc1ccc([N+](=O)[O-])cc1 | 364 | 11.9 | –
223 | – | COc1ccccc1NC(=O)c1cc(C(F)(F)F)ccc1Sc1ccc([N+](=O)[O-])cc1 | – | – | –
6.63 | – | COc1ccccc1NC(=O)c1cc(N)ccc1Sc1ccc([N+](=O)[O-])cc1 | – | – | –
216 | – | COc1ccccc1NC(=O)c1c(NCCO)cccc1S(=O)(=O)c1ccc([N+](=O)[O-])cc1 | 154 | 0.713 | –
242 | – | COc1ccccc1NC(=O)c1c(Sc2ccc([N+](=O)[O-])cc2)cccc1N1CCOCC1 | – | – | –
51.2 | – | COc1ccccc1NC(=O)c1cscc1Sc1ccc([N+](=O)[O-])cc1 | 518 | 10.1 | –
147 | – | COc1ccccc1NC(=O)c1cccnc1Sc1ccc([N+](=O)[O-])cc1 | 525 | 3.57 | –
10.5 | – | COc1ccccc1NC(=O)c1c(N)cccc1[S+]([O-])c1ccc([N+](=O)[O-])cc1 (stereo not given) | 335 | 31.9 | –
457 | – | COc1ccccc1NC(=O)c1cc(NC(C)=O)ccc1Sc1ccc([N+](=O)[O-])cc1 | 171 | 0.374 | –
249 | – | COc1ccccc1NC(=O)c1cc(F)ccc1Sc1ccc([N+](=O)[O-])cc1 | 502 | 2.02 | –
214 | – | COc1ccccc1NC(=O)c1c(NCCN)cccc1S(=O)(=O)c1ccc([N+](=O)[O-])cc1 | 211 | 0.986 | –
187 | – | COc1ccccc1NC(=O)c1c(NS(=O)(=O)c2ccccc2)cccc1Sc1ccc([N+](=O)[O-])cc1 | – | – | –
176 | – | COc1ccccc1NC(=O)c1c(NS(=O)(=O)c2ccccc2)cccc1S(=O)(=O)c1ccc([N+](=O)[O-])cc1 | – | – | –
240 | – | CNc1ccc(Sc2ccc([N+](=O)[O-])cc2)c(C(=O)Nc2ccccc2OC)c1 | 302 | 1.26 | –
226 | – | COc1ccccc1NC(=O)c1c(N(C)C)cccc1S(=O)(=O)c1ccc([N+](=O)[O-])cc1 | 439 | 1.94 | –
54.7 | – | COc1ccccc1C(=O)Nc1nc(Cl)ncc1Sc1ccc([N+](=O)[O-])cc1 | 480 | 8.78 | –
62.2 | – | COc1ccccc1NC(=O)c1sccc1Sc1ccc([N+](=O)[O-])cc1 | 472 | 7.59 | –
43.6 | – | COc1ccccc1NC(=O)c1c(NCCO)cccc1Sc1ccc([N+](=O)[O-])cc1 | 265 | 6.08 | –
1.87 | – | COc1ccccc1NC(=O)c1c(N)cccc1Sc1ccc([N+](=O)[O-])cc1 | 387 | 207 | –
18.3 | – | COc1ccccc1NC(=O)c1cc(Cl)ccc1Sc1ccc([N+](=O)[O-])cc1 | 483 | 26.4 | –
1.46 | 120 (≈ 209 µM) | COc1ccccc1NC(=O)c1c(NC(=O)C(N)Cc2ccccc2)cccc1S(=O)(=O)c1ccc([N+](=O)[O-])cc1 (stereo not given) | 216 | 148 | –
172 | – | COc1ccccc1NC(=O)c1c(NS(=O)(=O)c2ccc(C)cc2)cccc1S(=O)(=O)c1ccc([N+](=O)[O-])cc1 | – | – | –
41.8 | – | COc1ccccc1NC(=O)c1c(NCC(N)=O)cccc1Sc1ccc([N+](=O)[O-])cc1 | 35.5 | 0.849 | –
233 | – | COc1ccccc1NC(=O)c1cc(N(C)C)ccc1Sc1ccc([N+](=O)[O-])cc1 | 182 | 0.781 | –
94.6 | – | COc1ccccc1NC(=O)c1c(N)cccc1Oc1ccc([N+](=O)[O-])cc1 | 202 | 2.14 | –

SMILES | EC50 [2] [µM] | solubility thermodynamic [5] [µg/mL] | CC50 at 168 h [1] [µM] | Ratio CC50/EC50 [3] | inhibition [4]
COc1ccccc1NC(=O)c1c(NCCN)cccc1Sc1ccc([N+](=O)[O-])cc1 | 45.4 | – | – | – | –
CNc1cccc(S(=O)(=O)c2ccc([N+](=O)[O-])cc2)c1C(=O)Nc1ccccc1OC | 278 | – | 200 | – | –
COc1ccccc1NC(=O)c1c(NCCBr)cccc1Sc1ccc([N+](=O)[O-])cc1 | 221 | – | – | – | –
COc1ccccc1NC(=O)c1ccccc1Sc1ccc([N+](=O)[O-])cc1 | 263 | – | – | – | Active
COc1ccccc1NC(=O)c1cc([N+](=O)[O-])ccc1Sc1ccc([N+](=O)[O-])cc1 | 235 | – | – | – | –
COc1ccccc1NC(=O)c1c(Sc2ccc([N+](=O)[O-])cc2)cccc1[N+](=O)[O-] | 235 | – | – | – | –
